As a reminder, the IC50 is the midpoint of a concentration-inhibition curve. High values mean a need for much substance, low ones inhibition by little substance. What is called Ki is a dissociation constant, usually derived from enzyme kinetics or from competition with a known ligand. High values mean a looser hold on the target, low ones a stronger hold on the target.

The structures appear in SMILES notation.

Experimental findings from ChEMBL document CHEMBL1154588, “Evaluation of triazolamers as active site inhibitors of HIV-1 protease” (Bioorg Med Chem Lett, 2009) are described below.

Chain of Protease (Q9YQ12 whole entry): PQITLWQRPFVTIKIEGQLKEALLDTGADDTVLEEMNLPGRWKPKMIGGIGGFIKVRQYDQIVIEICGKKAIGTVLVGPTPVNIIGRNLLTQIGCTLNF

The assay concerns the target Protease (Human immunodeficiency virus 1, UniProt Q9YQ12). Nature of the assay: Inhibition of HIV1 protease by FRET-based assay. An outline of the steps:
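HIV-1 protease activity was read out by a FRET-based protease assay, following a previously described method. Triazolamer solutions were made up in 10% DMSO in aqueous buffer for the assay.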
As for `CC(C)[C@@H](c1cn([C@@H](Cc2ccccc2)c2cn([C@@H](Cc3ccccc3)c3cn([C@H](c4cn([C@H](C)c5ccccc5)nn4)C(C)C)nn3)nn2)nn1)n1cc(CCc2ccccc2)nn1`, half-maximal inhibition (IC50) required 101 µM.

Turning to `C[C@H](c1ccccc1)n1cc([C@H](Cc2ccccc2)n2cc([C@H](Cc3ccccc3)n3cc([C@@H](N)Cc4ccccc4)nn3)nn2)nn1`, the half-inhibitory concentration (IC50) amounted to 78 µM.

With `CC(C)[C@H](N)c1cn([C@@H](Cc2ccccc2)c2cn([C@@H](Cc3ccccc3)c3cn([C@H](C)c4ccccc4)nn3)nn2)nn1`, the IC50 stood at 129 µM.

As to `CNC(=O)[C@H](C(C)C)n1cc([C@H](Cc2ccccc2)n2cc([C@H](Cc3ccccc3)n3cc([C@@H](N)C(C)C)nn3)nn2)nn1`, the half-maximal inhibitory concentration (IC50) is over 500 µM and the inhibitory constant (Ki) came to 500 µM.

`C[C@H](c1ccccc1)n1cc([C@H](Cc2ccccc2)n2cc([C@H](Cc3ccccc3)n3cc([C@H](Cc4ccccc4)n4cc([C@@H](N)Cc5ccccc5)nn4)nn3)nn2)nn1` gave an IC50 of 29 µM and a Ki of 25 µM.

`CNC(=O)[C@H](Cc1ccccc1)n1cc([C@H](Cc2ccccc2)n2cc([C@H](Cc3ccccc3)n3cc([C@H](Cc4ccccc4)n4cc([C@@H](N)Cc5ccccc5)nn4)nn3)nn2)nn1` gave an IC50 of 72 µM.

As to `CC(C)[C@H](N)c1cn([C@@H](Cc2ccccc2)c2cn([C@@H](Cc3ccccc3)c3cn([C@H](c4cn([C@H](C)c5ccccc5)nn4)C(C)C)nn3)nn2)nn1`, it took 60 µM to reach half-maximal inhibition (IC50).

On to `CC(C)[C@H](N)c1cn([C@H](c2cn([C@@H](Cc3ccccc3)c3cn([C@H](c4cn([C@H](C)c5ccccc5)nn4)C(C)C)nn3)nn2)C(C)C)nn1`, for which the half-inhibitory concentration (IC50) is 131 µM.

The compound `NCCNC(=O)[C@H](Cc1ccccc1)n1cc([C@H](Cc2ccccc2)n2cc([C@H](Cc3ccccc3)n3cc([C@H](Cc4ccccc4)n4cc([C@@H](N)Cc5ccccc5)nn4)nn3)nn2)nn1` gave an IC50 of 25 µM and an inhibition constant Ki of 25 µM.

For `CNC(=O)[C@H](C(C)C)n1cc([C@H](Cc2ccccc2)n2cc([C@H](Cc3ccccc3)n3cc([C@H](C)N)nn3)nn2)nn1`, the IC50 was over 500 µM and the affinity corresponds to a Ki of 500 µM.
